Data on one molecule can be found in article PMC4363136 (Biochemical pharmacology, 2014).

One data set has as its system MAPs-rich tubulin. Briefly: Light scattering assay of MAPs-rich tubulin polymerization. Type of data set: biochemical, goat. Particulars: 50 µM compound, 1 mg/ml MAPs-rich tubulin, 37°C, 400 nm.
In data set [1] the test system is pure tubulin. Briefly: Light scattering assay of pure tubulin polymerization. It is filed as biochemical, goat. Particulars: 10 µM tubulin, 1M monosodium glutamate.
The next data set relates to MAPs rich tubulin. Briefly: GTPase activity assay. Type of data set: biochemical, goat. Particulars: different concentrations of compound, 10 min.
In data set [2] the test system is pure tubulin. The data set is described as follows: GTPase activity assay. It is filed as biochemical, goat. Particulars: 50 µM compound, compared to control.
Data set [3] relates to PC-3 cells. The data set is described as follows: MTT cell proliferation assay, PC-3. It is filed as cell-based, human. Particulars: Homo sapiens, PC-3, 48 h. The method, boiled down:
(§1)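 Cell lines were grown in medium with 10% FBS and 1% penicillin/streptomycin: PC-3 in RPMI; HeLa, MIA PaCa-2 and T24 in DMEM. Cells were seeded at 5×10^3 per well, attached overnight, then given test compound (0–500 µM, from PBS solution, diluted in medium) for 48 h. MTT was added for 4 h and formazan dissolved in DMSO. A570 was read. IC50 is the concentration giving 50% inhibition of proliferation.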

Another data set relates to HeLa cells. Briefly: MTT cell proliferation assay, HeLa. It is filed as cell-based. Particulars: Homo sapiens, 48 h. Put shortly:
as §1
A general note: Tetrazolium dyes change colour on reduction, which living cells bring about.

Another data set concerns MIA PaCa-2 cells. Briefly: MTT cell proliferation assay, MIA PaCa-2. Particulars: Homo sapiens, MIA PaCa-2, 48 h. Type of data set: cell-based. The method, boiled down:
as §1

In another data set the test system is T24 bladder cancer cells. Briefly: MTT cell proliferation assay, T24. Type of data set: cell-based. Particulars: 48 h. The method, boiled down: as §1
Data set [4] in a line: Pharmacokinetics after intravenous administration. Particulars: male, CD-1, mouse, plasma, iv, 5 mg/kg. Type of data set: in vivo, CD-1 mice. The method, boiled down:
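Male CD-1 mice, fasted 3 h, received a single IV dose of test compound at 5 mg/kg in water. Blood was sampled sparsely from the retro-orbital plexus at 5 min–24 h into K2EDTA. Plasma was protein-precipitated with acetonitrile and 7-hydroxynoscapine internal standard, then quantified by positive-mode MRM LC-MS/MS (calibration 1 ng/mL–1 µg/mL). Non-compartmental analysis: linear-trapezoid AUC, CL and Vss from IV data, C0 back-extrapolated.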

Data set [5] in a line: Pharmacokinetics after oral administration. It is filed as in vivo, CD-1 mice. Particulars: plasma, 50 mg/kg. The method, boiled down: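 Male CD-1 mice (3 per group), fasted 3 h, were dosed once by oral gavage at 50 mg/kg in water. Plasma was collected by sparse retro-orbital sampling at 5 min–24 h. Samples were acetonitrile-precipitated with internal standard and assayed by LC-MS/MS (1 ng/mL–1 µg/mL). Non-compartmental analysis: linear-trapezoid AUClast, Cmax taken as observed. F is dose-normalized oral AUClast over IV (5 mg/kg) AUClast.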

Data set [6] concerns PC-3 cells. Briefly: Immunofluorescence confocal microscopy of spindle morphology. Type of data set: cell-based, human. Particulars: 12h and 24h. Put shortly:
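PC-3 cells were grown on glass coverslips and exposed to test compound for 12 h or 24 h. Cells were fixed in −20 °C methanol for 10 min, then blocked in 2% BSA/PBS at 37 °C for 1 h. They were stained with anti-α- and anti-γ-tubulin (1:1000, 45 min, 37 °C) and Alexa Fluor 488/555 secondaries (1:1000, 45 min, 37 °C). DNA was stained with DAPI. Slides were mounted in antifade and imaged by confocal microscopy.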

Regarding `COc1ccc2c(c1OCCCCS(=O)(=O)O)C(=O)O[C@@H]2[C@H]1c2c(cc3c(c2OC)OCO3)CCN1C` [Compound 6b, 4-(((S)-5-methoxy-1-((R)-4-methoxy-6-methyl-5,6,7,8-tetrahydro-[1,3]dioxolo[4,5-g]isoquinolin-5-yl)-3-oxo-1,3-dihydroisobenzofuran-4-yl)oxy)butane-1-sulfonic acid], the “Percent decrease in light scattering of MAP-tubulin” value with MAPs-rich tubulin is 74 ± 13%. Besides, the “% Decrease in light scattering of pure tubulin” value in the data set with pure tubulin [1] (10 µM compound) amounted to 14±6%; with pure tubulin [1] (25 µM compound) it was 25±7.6%; in the data set with pure tubulin [1] (50 µM compound) it was 35±7.2%. Besides, the “change in GTPase activity of MAPs-rich tubulin” value in the data set on MAPs rich tubulin is on record as “increased significantly”. The “change in GTPase activity of pure tubulin” value in the data set on pure tubulin [2] is “did not change significantly”. Besides, the 50% inhibitory concentration (IC50) (usually the concentration that inhibits the measured activity by half) came to 19 µM in the data set with PC-3 cells [3], 66 µM in the data set with HeLa cells, 30 µM in the data set on MIA PaCa-2 cells and 3.3 µM in the data set on T24 bladder cancer cells. In addition, the AUC(0-t) (in general, exposure summed from dosing to a finite time, without extrapolation to infinity) in data set [4] was determined as 198 ng·h/mL; in data set [5] (male, CD-1, mouse, po), 611 ng·h/mL. In data set [4], the C0 turned out to be 502 ng/mL. Moreover, the Vd (usually the apparent volume that relates the amount in the body to the concentration in plasma or blood) in [4] amounted to 9.53 L/kg. The clearance (as a rule, the rate of elimination divided by the concentration) in [4] came to 369 mL/min/kg. Besides, the half-life (as a rule, the time in which the quantity being followed falls by half) in data set [4] was 37.8 min. The Tmax (usually the time from dosing to the highest level) in [5] (male, CD-1, mouse, po) is 4.8 min. Further, the bioavailability (in general, dose-corrected exposure relative to a reference, in per cent) in data set [5] (male, CD-1, mouse, po) stood at 27%. Besides, in data set [5] (oral gavage 50 mg/kg, CD-1 mice), the Cmax (commonly the peak of the concentration-time curve) is listed as 2970 ± 60 ng/mL. Moreover, the “spindle / mitotic phenotype” value in the data set on PC-3 cells [6] is given as “induced a multipolar phenotype”.
